Activity calls are given as the source filed them. No cut-off for these calls is given here.
How the values were obtained:
Canis familiaris [1] = assay: Decrease in systemic arterial blood pressure in dog at >5 ng/kg, iv measured for 2 to 20 mins after drug dosage; assay type: functional, organism-based; settings: Canis lupus familiaris; Artery
[2] = target: Substance-P receptor (Cavia porcellus) (UniProt P30547); assay: Agonist activity at NK1 receptor in guinea pig ileum assessed as increase in muscle tone; assay type: tissue-based
Substance-P receptor (Cavia porcellus), sequence (P30547 whole entry): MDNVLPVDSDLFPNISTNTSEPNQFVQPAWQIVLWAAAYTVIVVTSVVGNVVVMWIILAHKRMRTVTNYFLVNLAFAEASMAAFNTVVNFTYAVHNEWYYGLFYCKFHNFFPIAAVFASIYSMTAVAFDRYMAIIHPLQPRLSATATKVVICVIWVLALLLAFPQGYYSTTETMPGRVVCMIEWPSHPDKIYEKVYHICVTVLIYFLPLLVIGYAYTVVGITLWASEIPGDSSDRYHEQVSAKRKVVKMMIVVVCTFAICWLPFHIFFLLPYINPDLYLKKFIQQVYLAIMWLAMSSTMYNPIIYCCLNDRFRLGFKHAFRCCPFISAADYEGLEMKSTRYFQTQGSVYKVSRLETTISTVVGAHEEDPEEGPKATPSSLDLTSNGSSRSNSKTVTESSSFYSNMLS
Summary of the method: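 Guinea pig ileum segment suspended in a 3-ml bath of oxygenated Tyrode's solution at 38°, with contractile response recorded.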

[3] = target: Substance-P receptor (Rattus norvegicus) (UniProt P14600); assay: Antagonist activity at NK1 receptor in Sprague-Dawley rat pituitary gland assessed as inhibition of LH release by radioimmunoassay in presence of LH-RH
Substance-P receptor (Rattus norvegicus), sequence (P14600 whole entry): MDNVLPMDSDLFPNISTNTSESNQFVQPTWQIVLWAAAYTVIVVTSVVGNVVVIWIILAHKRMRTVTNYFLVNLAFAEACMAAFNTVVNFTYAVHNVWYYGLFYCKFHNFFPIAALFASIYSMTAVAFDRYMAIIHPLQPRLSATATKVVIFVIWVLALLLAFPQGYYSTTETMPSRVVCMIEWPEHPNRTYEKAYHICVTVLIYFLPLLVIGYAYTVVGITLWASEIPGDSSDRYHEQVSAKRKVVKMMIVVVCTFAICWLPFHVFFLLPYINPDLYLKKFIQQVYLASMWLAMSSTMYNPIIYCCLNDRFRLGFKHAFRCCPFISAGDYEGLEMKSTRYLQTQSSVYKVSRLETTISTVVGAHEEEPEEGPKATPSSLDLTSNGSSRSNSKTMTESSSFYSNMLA
Summary of the method: (§1)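 Anterior pituitaries from 20-day-old female Sprague-Dawley rats, two per 1 ml lactated Ringer's, incubated 6 hr at 37° with shaking. Medium was replaced hourly and assayed by RIA for LH, FSH, GH, PRL and TSH. Peptide was added after two preincubation periods (I3–I6), with LH-RH at I5 and I6. Agonism was read from I3/I4 release and antagonism from I5/I6. Values are in ng of NIH reference standards.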

[4] = target: Substance-P receptor (Rattus norvegicus) (UniProt P14600); assay: Antagonist activity at NK1 receptor in Sprague-Dawley rat pituitary gland assessed as inhibition of FSH release by radioimmunoassay in presence of LH-RH; summary of the method: as §1
Pituitary gland [5] = assay: Effect on growth hormone release in Sprague-Dawley rat pituitary gland at 100 ug/ml by radioimmunoassay; assay type: functional, tissue-based; summary of the method: as §1
Pituitary gland [6] = assay: Effect on prolactin release in Sprague-Dawley rat pituitary gland at 100 ug/ml by radioimmunoassay; assay type: functional, tissue-based; summary of the method: as §1
Pituitary gland [7] = assay: Effect on thyrotropin hormone release in Sprague-Dawley rat pituitary gland at 100 ug/ml by radioimmunoassay; assay type: functional, tissue-based; summary of the method: as §1
[8] = Retardation factor of the compound using EtOAc-Pyr-HOAc-H2O at ratio of 5:5:1:3 as solvent system by thin layer chromatography; assay type: physicochemical
[9] = Retardation factor of the compound using CHCl3-MeOH-concentrated NH4OH at ratio of 60:45:20 as solvent system by thin layer chromatography; assay type: physicochemical
[10] = Retardation factor of the compound using EtOH-H2O at ratio of 7:3 as solvent system by thin layer chromatography; assay type: physicochemical
[11] = Retardation factor of the compound using n-BuOH-HOAc-EtOAc-H2O at ratio of 1:1:1:1 as solvent system by thin layer chromatography; assay type: physicochemical
[12] = Retardation factor of the compound using n-PrOH-1N HOAc at ratio of 2:1 as solvent system by thin layer chromatography; assay type: physicochemical
Canis familiaris [13] = assay: Decrease in systemic arterial blood pressure in dog at 10 ng/kg, iv measured for 2 to 20 mins after drug dosage (reference value: 140 mmHg); assay type: functional, Canis lupus familiaris, Artery
[14] = target: Substance-P receptor (Rattus norvegicus) (UniProt P14600); assay: Agonist activity at NK1 receptor in Sprague-Dawley rat pituitary gland assessed as change in LH release at 1000 ng/ml by radioimmunoassay (reference value: -11 +/- 27 ng/ml)
[15] = target: Substance-P receptor (Rattus norvegicus) (UniProt P14600); assay: Agonist activity at NK1 receptor in Sprague-Dawley rat pituitary gland assessed as change in LH release at 10000 ng/ml by radioimmunoassay (reference value: -11 +/- 27 ng/ml)
[16] = target: Substance-P receptor (Rattus norvegicus) (UniProt P14600); assay: Agonist activity at NK1 receptor in Sprague-Dawley rat pituitary gland assessed as change in LH release at 100000 ng/ml by radioimmunoassay (reference value: -11 +/- 27 ng/ml)
[17] = target: Substance-P receptor (Rattus norvegicus) (UniProt P14600); assay: Agonist activity at NK1 receptor in Sprague-Dawley rat pituitary gland assessed as change in FSH release at 1000 ng/ml by radioimmunoassay (reference value: 613 +/- 203 ng/ml)
[18] = target: Substance-P receptor (Rattus norvegicus) (UniProt P14600); assay: Agonist activity at NK1 receptor in Sprague-Dawley rat pituitary gland assessed as change in FSH release at 10000 ng/ml by radioimmunoassay (reference value: 613 +/- 203 ng/ml)
[19] = target: Substance-P receptor (Rattus norvegicus) (UniProt P14600); assay: Agonist activity at NK1 receptor in Sprague-Dawley rat pituitary gland assessed as change in FSH release at 100000 ng/ml by radioimmunoassay (reference value: 613 +/- 203 ng/ml)

CSCC[C@H](NC(=O)[C@H](CC(C)C)NC(=O)CNC(=O)[C@H](Cc1ccc(O)cc1)NC(=O)[C@H](Cc1ccccc1)NC(=O)[C@H](CCC(N)=O)NC(=O)[C@H](CCC(N)=O)NC(=O)[C@@H]1CCCN1C(=O)[C@H](CCCCN)NC(=O)[C@@H]1CCCN1C(=O)[C@@H](N)CCCNC(=N)N)C(N)=O
inhibition (Canis familiaris [1]): Active
Activity [2]: Active
inhibition [3]: inactive
inhibition [4]: inactive
Activity (Pituitary gland [5]): inactive
Activity (Pituitary gland [6]): inactive
Activity (Pituitary gland [7]): inactive
Rf [8]: 0.9
Rf [9]: 0.13
Rf [10]: 0
Rf [11]: 0.09
Rf [12]: 0.05
Activity (Canis familiaris [13]): 110 mmHg
Activity [14]: -13 ng/mL
Activity [15]: 11 ng/mL
Activity [16]: 68 ng/mL
Activity [17]: 666 ng/mL
Activity [18]: 586 ng/mL
Activity [19]: 1330 ng/mL

Reference: ChEMBL document CHEMBL3272072 (J Med Chem, 1976)
